Test results published in ChEMBL document CHEMBL1126205, “Novel spirosuccinimides with incorporated isoindolone and benzisothiazole 1,1-dioxide moieties as aldose reductase inhibitors and antihyperglycemic agents” (1992).
Values joined by “and” are separate entries in the source; they are usually repeats but may differ in a detail not shown here. Equal values may be shown once. One block for each compound: values may come before it. Active and inactive are the calls of the source. The rule behind the calls is not given here.

Experiments:
Mus musculus [1] = assay: Antihyperglycemic activity was determined by measuring percent decrease in plasma glucose at 1 mg/kg/day; type: functional
Mus musculus [2] = assay: Antihyperglycemic activity was determined by measuring percent decrease in plasma glucose at 5 mg/kg/day; type: functional
Mus musculus [3] = assay: Antihyperglycemic activity measured as percent decrease in mice plasma glucose at 100 mg/Kg/day; type: functional
Method in brief: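 Male db/db (C57BL/KsJ) mice, 4–6 per group, dosed at 100 mg/kg per day. Plasma glucose of the drug-treated group is expressed as percent decrease relative to a vehicle-treated control group. Values are mean ± SE, with p < 0.05 marked.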

Rattus norvegicus [4] = assay: In vivo galactitol inhibitory activity measured by its ability to inhibit galactitol accumulation in lens at 6 mg/Kg/day; type: functional, Lens of camera-type eye
Method in brief: (§1)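 Rats (n = 6) fed 20% galactose for 4 days, with compound given in the diet at the stated mg/kg per day. Galactitol accumulation in lens, sciatic nerve or diaphragm is scored as percent inhibition versus the non-treated group, as means of 3–8 drug-treated tissue samples. Dunnett's multiple comparison test applies; NS means p > 0.05.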

Rattus norvegicus [5] = assay: In vivo galactitol inhibitory activity measured by its ability to inhibit galactitol accumulation in lens at 79 mg/Kg/day; type: functional; settings: Lens of camera-type eye
Method in brief: (§2)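 Rats (n = 6) fed 20% galactose for 4 days, with compound given in the diet at the stated daily dose. Galactitol accumulation was measured in lens, sciatic nerve and diaphragm, and % inhibition was taken versus the nontreated group. Means are from three to eight drug-treated tissue samples. Dunnett's multiple comparison test was applied, with p > 0.05 reported as not significant.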

Rattus norvegicus [6] = assay: In vivo galactitol inhibitory activity measured by its ability to inhibit galactitol accumulation in diaphragm at 79 mg/Kg/day; type: functional; method in brief: as §1
Rattus norvegicus [7] = assay: In vivo galactitol inhibitory activity measured by its ability to inhibit galactitol accumulation in lens at 25 mg/Kg/day; type: functional, Lens of camera-type eye; method in brief: as §1
Rattus norvegicus [8] = assay: In vivo galactitol inhibitory activity measured by its ability to inhibit galactitol accumulation in lens at 53 mg/Kg/day; type: functional, Lens of camera-type eye; method in brief: as §1
Rattus norvegicus [9] = assay: In vivo galactitol inhibitory activity measured by its ability to inhibit galactitol accumulation in sciatic nerve at 79 mg/Kg/day; type: functional; method in brief: as §2
[10] = target: Aldo-keto reductase family 1 member B1 (Bos taurus) (UniProt P16116); assay: In vitro aldose reductase inhibitory activity measured by NADPH-dependent inhibition of glyceraldehyde reduction in a partially purified bovine lens preparation at 10E-6 M
Method in brief: (§3)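 Aldose reductase partially purified from bovine lens. Inhibition of NADPH-dependent glyceraldehyde reduction is measured at the single stated concentration and reported as percent inhibition, the mean of two determinations.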

[11] = target: Aldo-keto reductase family 1 member B1 (Bos taurus) (UniProt P16116); assay: In vitro aldose reductase inhibitory activity measured by NADPH-dependent inhibition of glyceraldehyde reduction in a partially purified bovine lens preparation at 10E-7 M; method in brief: as §3
Rattus norvegicus [12] = assay: In vivo galactitol inhibitory activity measured by its ability to inhibit galactitol accumulation in sciatic nerve at 6 mg/Kg/day; type: functional; method in brief: as §2
Rattus norvegicus [13] = assay: In vivo galactitol inhibitory activity measured by its ability to inhibit galactitol accumulation in sciatic nerve at 9 mg/Kg/day; type: functional; method in brief: as §2
Rattus norvegicus [14] = assay: In vivo galactitol inhibitory activity measured by its ability to inhibit galactitol accumulation in sciatic nerve at 3 mg/Kg/day; NS=Not significant (% Inhibition); type: functional, organism-based; method in brief: as §2
Rattus norvegicus [15] = assay: In vivo galactitol inhibitory activity measured by its ability to inhibit galactitol accumulation in lens at 9 mg/Kg/day; NS=Not significant (% Inhibition); type: functional, organism-based; settings: Lens of camera-type eye; method in brief: as §2
Rattus norvegicus [16] = assay: In vivo galactitol inhibitory activity measured by its ability to inhibit galactitol accumulation in lens at 6 mg/Kg/day; NS=Not significant (% Inhibition); type: functional, organism-based; settings: Lens of camera-type eye; method in brief: as §1
Rattus norvegicus [17] = assay: In vivo galactitol inhibitory activity measured by its ability to inhibit galactitol accumulation in diaphragm at 3 mg/Kg/day; type: functional; method in brief: as §1
Rattus norvegicus [18] = assay: In vivo galactitol inhibitory activity measured by its ability to inhibit galactitol accumulation in diaphragm at 6 mg/Kg/day; type: functional; method in brief: as §1
Rattus norvegicus [19] = assay: In vivo galactitol inhibitory activity measured by its ability to inhibit galactitol accumulation in diaphragm at 9 mg/Kg/day; type: functional; method in brief: as §1
Rattus norvegicus [20] = assay: In vivo galactitol inhibitory activity measured by its ability to inhibit galactitol accumulation in lens at 3 mg/Kg/day; NS=Not significant (% Inhibition); type: functional, organism-based; settings: Lens of camera-type eye; method in brief: as §1
Rattus norvegicus [21] = assay: In vivo galactitol inhibitory activity measured by its ability to inhibit galactitol accumulation in sciatic nerve at 6 mg/Kg/day; NS=Not significant (% Inhibition); type: functional, organism-based; method in brief: as §2
Rattus norvegicus [22] = assay: In vivo galactitol inhibitory activity measured by its ability to inhibit galactitol accumulation in sciatic nerve at 10 mg/Kg/day; type: functional; method in brief: as §2
Rattus norvegicus [23] = assay: In vivo galactitol inhibitory activity measured by its ability to inhibit galactitol accumulation in diaphragm at 10 mg/Kg/day; type: functional; method in brief: as §1
Rattus norvegicus [24] = assay: In vivo galactitol inhibitory activity measured by its ability to inhibit galactitol accumulation in lens at 10 mg/Kg/day; NS=Not significant (% Inhibition); type: functional; settings: Lens of camera-type eye; method in brief: as §1
Rattus norvegicus [25] = assay: In vivo galactitol inhibitory activity measured by its ability to inhibit galactitol accumulation in lens at 3 mg/Kg/day; NS=Not significant; type: functional, organism-based; settings: Lens of camera-type eye; method in brief: as §1
Rattus norvegicus [26] = assay: In vivo galactitol inhibitory activity measured by its ability to inhibit galactitol accumulation in sciatic nerve at 46 mg/Kg/day; NS=Not significant (% Inhibition); type: functional, organism-based; method in brief: as §2
Rattus norvegicus [27] = assay: In vivo galactitol inhibitory activity measured by its ability to inhibit galactitol accumulation in lens at 46 mg/Kg/day; type: functional; settings: Lens of camera-type eye; method in brief: as §1
Rattus norvegicus [28] = assay: In vivo galactitol inhibitory activity measured by its ability to inhibit galactitol accumulation in diaphragm at 46 mg/Kg/day; NS=Not significant (% Inhibition); type: functional, organism-based; method in brief: as §1
Rattus norvegicus [29] = assay: In vivo galactitol inhibitory activity measured by its ability to inhibit galactitol accumulation in sciatic nerve at 4 mg/Kg/day; type: functional; method in brief: as §2
Rattus norvegicus [30] = assay: In vivo galactitol inhibitory activity measured by its ability to inhibit galactitol accumulation in lens at 4 mg/Kg/day; type: functional; settings: Lens of camera-type eye; method in brief: as §1
Rattus norvegicus [31] = assay: In vivo galactitol inhibitory activity measured by its ability to inhibit galactitol accumulation in diaphragm at 4 mg/Kg/day; type: functional; method in brief: as §1
Rattus norvegicus [32] = assay: In vivo galactitol activity by measuring its ability to inhibit galactitol accumulation in sciatic nerve at 6 mg/Kg/day; NS=Not significant (% Inhibition); type: functional, organism-based; method in brief: as §1
Rattus norvegicus [33] = assay: In vivo galactitol inhibitory activity measured by its ability to inhibit galactitol accumulation in sciatic nerve at 97 mg/kg/day; type: functional; method in brief: as §2
Rattus norvegicus [34] = assay: In vivo galactitol inhibitory activity measured by its ability to inhibit galactitol accumulation in lens at 97 mg/Kg/day; NS=Not significant (% Inhibition); type: functional, organism-based; settings: Lens of camera-type eye; method in brief: as §2
Rattus norvegicus [35] = assay: In vivo galactitol inhibitory activity measured by its ability to inhibit galactitol accumulation in diaphragm at 97 mg/kg/day; type: functional; method in brief: as §1

Compound: Cc1oc(-c2ccccc2)nc1CCOc1ccc(CC2SC(=O)NC2=O)cc1 (centres undefined)
- Decrease (Mus musculus [1]): 40%
- Decrease (Mus musculus [2]): 52%

Compound: CN1C(=O)c2ccc(Cl)cc2C12CC(=O)NC2=O (stereo in doubt; 32)
- Decrease (Mus musculus [3]): <15%
- Inhibition (Rattus norvegicus [4]): 28% and 53%
- inhibition in vivo at 79 mg/kg/day (Rattus norvegicus [5]): 81%
- inhibition in vivo at 79 mg/kg/day (Rattus norvegicus [6]): 92%
- Inhibition (Rattus norvegicus [7]): 51% and 84% and 81%
- Inhibition (Rattus norvegicus [8]): 69% and 92% and 90%
- inhibition in vivo at 79 mg/kg/day (Rattus norvegicus [9]): 80%

Compound: O=C(O)CN1C(=O)c2ccccc2C12CC(=O)NC2=O (centres undefined)
- inhibition (Rattus norvegicus [26]): inactive
- inhibition in vivo at 46 mg/kg/day (Rattus norvegicus [27]): 17%
- inhibition (Rattus norvegicus [28]): inactive

Compound: O=C1NC(=O)[C@@]2(CCOc3ccc(F)cc32)N1 [SORBINIL]
- inhibition in vivo at 4 mg/kg/day (Rattus norvegicus [29]): 55%
- inhibition in vivo at 4 mg/kg/day (Rattus norvegicus [30]): 20%
- inhibition in vivo at 4 mg/kg/day (Rattus norvegicus [31]): 69%

Continued, in another order:

- inhibition [10]: 81%
- inhibition [11]: 37%
Compound: CN1C(=O)c2cc(-c3ccccc3)ccc2C12CC(=O)NC2=O (centres undefined)
- Decrease (Mus musculus [3]): <15%
- inhibition in vivo at 6 mg/kg/day (Rattus norvegicus [12]): 27%
- inhibition in vivo at 9 mg/kg/day (Rattus norvegicus [13]): 34%
- inhibition (Rattus norvegicus [14]): inactive
- inhibition (Rattus norvegicus [15]): inactive
- inhibition (Rattus norvegicus [16]): inactive
- inhibition in vivo at 3 mg/kg/day (Rattus norvegicus [17]): 29%
- inhibition in vivo at 6 mg/kg/day (Rattus norvegicus [18]): 43%
- inhibition in vivo at 9 mg/kg/day (Rattus norvegicus [19]): 55%
- inhibition (Rattus norvegicus [20]): inactive

- inhibition [10]: 59%
- inhibition [11]: 11%
Compound: Cc1cccc2c1C(=O)N(C)C21CC(=O)NC1=O (centres undefined)
- inhibition (Rattus norvegicus [21]): inactive
- inhibition (Rattus norvegicus [14]): inactive
- Inhibition (Rattus norvegicus [22]): 50%
- inhibition in vivo at 10 mg/kg/day (Rattus norvegicus [22]; Rattus norvegicus, Sciatic nerve): 63%
- inhibition in vivo at 6 mg/kg/day (Rattus norvegicus [4]; Rattus norvegicus, Lens of camera-type eye): 28%
- inhibition in vivo at 10 mg/kg/day (Rattus norvegicus [23]): 69%
- inhibition in vivo at 3 mg/kg/day (Rattus norvegicus [17]): 37%
- inhibition in vivo at 6 mg/kg/day (Rattus norvegicus [18]): 57%
- inhibition in vivo at 10 mg/kg/day (Rattus norvegicus [24]): 29%
- inhibition (Rattus norvegicus [25]): inactive

- inhibition [10]: 33%
- inhibition [11]: 0%
Compound: CN1C(=O)c2ccc(Cl)cc2C12CC(=O)NC2=O (single isomer, unassigned; (-))
- inhibition (Rattus norvegicus [16]): inactive
- inhibition (Rattus norvegicus [32]): inactive

- inhibition [10]: 70%
- inhibition [11]: 13%
Compound: O=C1CC2(C(=O)N1)c1cc(Cl)ccc1C(=O)N2Cc1ccc(Br)cc1F (centres undefined)
- Decrease (Mus musculus [3]): <15%
- inhibition in vivo at 97 mg/kg/day (Rattus norvegicus [33]): 24%
- inhibition (Rattus norvegicus [34]): inactive
- inhibition in vivo at 97 mg/kg/day (Rattus norvegicus [35]): 30%
